A word on the MIC: it is the lowest concentration found to suppress growth. Read a high MIC as a less susceptible organism.

Holding throughout (assay type): functional
Test [1] concerns Pseudomonas aeruginosa. As to the kind of experiment: Antibacterial activity against Pseudomonas aeruginosa ATCC 27853 after 24 hrs by micro-broth dilution method. Conditions: ATCC 27853, 24 h. In outline: (§1)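 MIC by broth microdilution following NCCLS methods. Inoculum adjusted in sterile saline to 1×10^4–1×10^5 CFU. Compounds from DMSO stocks, two-fold serial dilutions in Mueller-Hinton broth at 256 down to 0.25 µg/mL. Incubation 37 °C, 24 h. DMSO solvent control at matching dilutions. Growth read visually and spectrophotometrically. MIC is the lowest concentration arresting growth.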
(In general: Broth dilution looks for growth in wells or tubes with falling amounts of substance.)

Test [2] relates to Staphylococcus aureus. As to the kind of experiment: Antibacterial activity against methicillin-resistant Staphylococcus aureus N315 after 24 hrs by micro-broth dilution method. Conditions: N315, 24 h. In outline: (§2)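 Broth microdilution per NCCLS in Mueller-Hinton broth. Inoculum adjusted in sterile saline to 1×10^4–1×10^5 CFU. Compounds taken from DMSO stocks and serially diluted two-fold to final 256–0.25 µg/mL (11 levels). Incubation 37 °C, 24 h, with a DMSO solvent control. Growth read visually and spectrophotometrically. MIC is the lowest concentration that arrests growth.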

The subject of test [3] is Bacillus subtilis. Put plainly: Antibacterial activity against Bacillus subtilis ATCC 21216 after 24 hrs by micro-broth dilution method. Particulars: ATCC 21216, 24 h. In outline:
as §1

The subject of test [4] is Escherichia coli. Put plainly: Antibacterial activity against Escherichia coli ATCC 25922 after 24 hrs by micro-broth dilution method. Particulars: ATCC 25922, 24 h. In outline:
as §1

Test [5] deals with Candida albicans. As to the kind of experiment: Antifungal activity against Candida albicans ATCC 76615 after 24 hrs by micro-broth dilution method. Conditions: ATCC 76615, 24 h. In outline: (§3)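 Broth microdilution per NCCLS. Spore suspension in sterile distilled water, taken from 1-day-old cultures on Sabouraud agar, final 1–5×10^3 spores/mL. Compounds diluted from stocks in RPMI 1640 to eleven concentrations, 0.25–256 µg/mL. Incubation 35 °C, 24 h. Growth scored visually and spectrophotometrically. MIC is the lowest concentration arresting fungal growth.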

Test [6] concerns Bacillus. As to the kind of experiment: Antibacterial activity against Bacillus proteus ATCC 13315 after 24 hrs by micro-broth dilution method. Conditions: ATCC 13315, 24 h. The gist of the method:
as §1

Test [7] has as its system Staphylococcus aureus. As to the kind of experiment: Antibacterial activity against Staphylococcus aureus ATCC 29213 after 24 hrs by micro-broth dilution method. Conditions: ATCC 29213, 24 h. In outline: as §2
Test [8] has as its system Aspergillus fumigatus. Put plainly: Antifungal activity against Aspergillus fumigatus ATCC 96918 after 24 hrs by micro-broth dilution method. Particulars: ATCC 96918, 24 h. The gist of the method: as §3

In brackets after ≈: the same amount, converted by molar mass. Bounds are passed on as bounds.

Consider `OCCN(CCO)Cc1ccccc1Cl`, for which the MIC is > 256 µg/mL in test [1]; > 256 µg/mL in test [2]; > 256 µg/mL in test [3]; > 256 µg/mL in test [4]; > 256 µg/mL in test [5]; 256 µg/mL (≈ 1110 µM) in test [6]. The MIC in test [7] and in test [8] was > 256 µg/mL in each case.
On to `Clc1ccc(CN(CCn2cnc3ccccc32)CCn2cnc3ccccc32)c(Cl)c1`, for which the MIC in test [1] is 32 µg/mL (≈ 68.9 µM); in test [2], 64 µg/mL (≈ 138 µM); in test [3] it was 32 µg/mL (≈ 68.9 µM); in test [4], 128 µg/mL (≈ 276 µM); in test [5] it was > 256 µg/mL; in test [6], 32 µg/mL (≈ 68.9 µM). Moreover, the results for the MIC in test [7] and in test [8] were 32 µg/mL (≈ 68.9 µM) and > 256 µg/mL, respectively.
Take `Cl.Clc1ccc(CN(CCn2ccnc2)CCn2ccnc2)cc1Cl`: the MIC in test [1] is 32 µg/mL; in test [2], 8 µg/mL; in test [3], 4 µg/mL; in test [4], 4 µg/mL; in test [5], > 256 µg/mL; in test [6], 16 µg/mL. In addition, the values for the MIC in test [7] and in test [8] were 4 µg/mL and 32 µg/mL, respectively.
For the molecule `Clc1cccc(CN(CCn2cncn2)CCn2cncn2)c1`, the MIC in test [1] was 16 µg/mL (≈ 48.2 µM); in test [2], 256 µg/mL (≈ 772 µM); in test [3], > 256 µg/mL; in test [4] it was > 256 µg/mL; in test [5], > 256 µg/mL; in test [6] it was 32 µg/mL (≈ 96.4 µM). For the same molecule, the MIC in test [7] was 256 µg/mL (≈ 772 µM); in test [8] it was > 256 µg/mL.
Regarding `Fc1ccc(CN(CCn2cnc3ccccc32)CCn2cnc3ccccc32)c(F)c1.O=[N+]([O-])O`, the MIC in test [1] is > 256 µg/mL; in test [2], 256 µg/mL; in test [3], > 256 µg/mL; in test [4], > 256 µg/mL; in test [5], > 256 µg/mL; in test [6], 128 µg/mL. Besides, the MIC was 128 µg/mL in test [7] and > 256 µg/mL in test [8].
As to `Cl.Fc1ccc(CN(CCn2cnc3ccccc32)CCn2cnc3ccccc32)c(F)c1`, the MIC was > 256 µg/mL in test [1]; 128 µg/mL in test [2]; > 256 µg/mL in test [3]; > 256 µg/mL in test [4]; > 256 µg/mL in test [5]; 64 µg/mL in test [6]. Besides, the figures for the MIC in test [7] and in test [8] were 32 µg/mL and > 256 µg/mL, respectively.
`Clc1ccc(CN(CCn2cncn2)CCn2cncn2)c(Cl)c1`: the MIC is 32 µg/mL (≈ 87.4 µM) in test [1]; 256 µg/mL (≈ 699 µM) in test [2]; > 256 µg/mL in test [3]; 64 µg/mL (≈ 175 µM) in test [4]; 0.25 µg/mL (≈ 0.683 µM) in test [5]; 16 µg/mL (≈ 43.7 µM) in test [6]. Moreover, the MIC in test [7] was 64 µg/mL (≈ 175 µM); in test [8] it was > 256 µg/mL.
As to `Fc1ccc(CN(CCn2cncn2)CCn2cncn2)c(F)c1`, the MIC in test [1] was 8 µg/mL (≈ 24 µM); in test [2], > 256 µg/mL; in test [3], 64 µg/mL (≈ 192 µM); in test [4], 64 µg/mL (≈ 192 µM); in test [5], > 256 µg/mL; in test [6], > 256 µg/mL. The MIC was 128 µg/mL (≈ 384 µM) in test [7] and > 256 µg/mL in test [8].
With `Fc1ccc(CN(CCn2cnc3ccccc32)CCn2cnc3ccccc32)c(F)c1`, the MIC in test [1] was > 256 µg/mL; in test [2], > 256 µg/mL; in test [3], 64 µg/mL (≈ 148 µM); in test [4] it was 128 µg/mL (≈ 297 µM); in test [5], > 256 µg/mL; in test [6], 64 µg/mL (≈ 148 µM). For the same molecule, the MIC in test [7] is 64 µg/mL (≈ 148 µM); in test [8], > 256 µg/mL.
`OCCN(CCO)Cc1ccc(Cl)cc1`: the MIC is 256 µg/mL (≈ 1110 µM) in test [1]; > 256 µg/mL in test [2]; > 256 µg/mL in test [3]; 256 µg/mL (≈ 1110 µM) in test [4]; > 256 µg/mL in test [5]; 256 µg/mL (≈ 1110 µM) in test [6]. Moreover, the minimal inhibitory concentration (MIC) in test [7] and in test [8] was > 256 µg/mL each time.
For the molecule `OCCN(CCO)Cc1cccc(Cl)c1`, the MIC in test [1], in test [2], in test [3], in test [4], in test [5] and in test [6] was > 256 µg/mL in each case. Further, the MIC in test [7] and in test [8] was > 256 µg/mL each time.
In the case of `Clc1ccc(CN(CCn2ccnc2)CCn2ccnc2)cc1Cl.O=[N+]([O-])O`, the MIC is 64 µg/mL in test [1]; 16 µg/mL in test [2]; 16 µg/mL in test [3]; 4 µg/mL in test [4]; > 256 µg/mL in test [5]; 32 µg/mL in test [6]. In addition, the MIC in test [7] worked out at 16 µg/mL; in test [8] it was 64 µg/mL.
On to `Clc1ccccc1CN(CCn1ccnc1)CCn1ccnc1`, for which the MIC was 256 µg/mL (≈ 776 µM) in test [1]; 256 µg/mL (≈ 776 µM) in test [2]; > 256 µg/mL in test [3]; 16 µg/mL (≈ 48.5 µM) in test [4]; > 256 µg/mL in test [5]; > 256 µg/mL in test [6]. Also, the MIC in test [7] is 128 µg/mL (≈ 388 µM); in test [8] it was > 256 µg/mL.

(Values after ChEMBL document CHEMBL1240446, “Synthesis and biological activities of novel amine-derived bis-azoles as potential antibacterial and antifungal agents” (2010).)
